The nature of experiment [1]: Superoxyl radical (O2) scavenging reaction rate constant in competition with nitro-blue tetrazolium of superoxyl radicals formed by xanthine oxidase in the presence of xanthine. The class given is functional.
For experiment [2], the species on record is Rattus norvegicus. Kind of experiment: In vitro inhibition of lipid autoxidation (TBARS formation) of rat brain homogenate. The class given is functional. In outline: (§1)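 Rat brain homogenate was incubated at 37 °C for 30 min, and TBARS formation was measured. The value is the concentration giving 50% inhibition, as mean ± SD with the number of experiments given.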

For experiment [3], the system named is Mus musculus. Kind of experiment: Ex vivo inhibition of mouse brain lipid autoxidation after 1 hr by 20 umol/kg subcutaneous administration. Conditions: sc. In kind it is functional. In outline: (§2)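 Male CD1 mice (30 g, five per group) were given 20 μmol/kg sc or saline and killed 1 h later. Brains were frozen in liquid N2, stored at -80 °C, then homogenized 1/19 w/v in ice-cold water. Homogenate (10 mg tissue) was incubated in 20 mM KH2PO4 pH 7.3 with 0.14 M KCl (final) at 37 °C for 30 min. Unincubated samples gave basal TBARS.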

The subject of experiment [4] is Mus musculus. Kind of experiment: Mouse brain drug concentration after 1 hr of 20 umol/kg subcutaneous administration. In kind it is functional, organism-based. The procedure, abridged:
(§3)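 Mouse brain homogenates taken 1 h after 20 μmol/kg sc were diluted in methanol containing 2% ascorbic acid and centrifuged. Supernatant was run on a C8 column with isocratic 0.1 M phosphate/50–75% methanol. Detection was electrochemical at 0.6 V. Results are nmol/g, mean ± SD, five mice per group.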

For experiment [5], the system named is Mus musculus. Description: Ex vivo inhibition of mouse brain lipid autoxidation after 1 hr by 1 umol/kg subcutaneous administration. In kind it is functional. The note with it: sc.
For experiment [6], the species on record is Rattus norvegicus. Kind of experiment: In vitro lipid autoxidation (TBARS formation) in rat brain homogenate; no inhibition. In kind it is functional. In outline: as §1
Experiment [7] concerns Mus musculus. Kind of experiment: […] fter 1 hr by 20 umol/kg subcutaneous administration. In kind it is functional, organism-based. The procedure, abridged:
as §3

The species named for experiment [8] is Mus musculus. Description: Percentage number of paraparetic mice 1 hr after concussive head injury. In kind it is functional. In outline: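 Mice were dosed 12 mg/kg sc 30 min before concussive head injury, a blow of measured severity. At 1 h a blinded string test counted mice unable to raise their hind limbs onto a horizontal string as paraparetic. Groups had 20–25 mice and were compared with saline by χ-square.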

Experiment [9] can be described thus: O2 scavenging reaction rate constant for competition with nitro-blue tetrazolium of superoxyl radicals formed by xanthine oxidase in the presence of xanthine;No reaction. The class given is functional.
Experiment [10] concerns Mus musculus. Description: Ex vivo inhibition of mouse brain lipid autoxidation after 1 hr by 20 umol/kg subcutaneous administration; no inhibition. In kind it is functional, organism-based. The procedure, abridged: as §2

Active and inactive are the calls of the source. No cut-off for these calls is given here.

In general, IC50 refers to the midpoint of a concentration-inhibition curve. A high value points to weaker potency. `Cc1c(C)c2c(c(C)c1O)C(C(=O)N1CCN(C)CC1)C(C)(C)O2` (stereo not drawn): the Rate constant in experiment [1] stood at 83000 M⁻¹ s⁻¹. Also, in the experiment filed under Rattus norvegicus [2] (Rattus norvegicus, Brain), inhibition was half-maximal at 12 µM (IC50).
The term inhibition in vivo denotes the change of the read-out against control, counted positive when it falls. High values mean strong suppression, low ones little suppression. `Cc1c(C)c2c(c(C)c1O)CCC(C)(CCN(C)C)O2` (stereo not drawn) yielded an inhibition in vivo at 20 µmol/kg in the experiment with Mus musculus [3] of 16%. Further, the Rate constant in experiment [1] was 27000 M⁻¹ s⁻¹. This compound also displayed a 50% inhibitory concentration (IC50) in the experiment filed under Rattus norvegicus [2] (Rattus norvegicus, Brain) of 0.7 µM.
Consider `Cc1c(C)c2c(c(C)c1O)C(CN1CCN(Cc3ccccc3)CC1)C(C)(C)O2` (stereo not drawn), for which, in the experiment with Mus musculus [3], the inhibition in vivo at 20 µmol/kg came to 24%. In addition, the Rate constant in [1] was 20000 M⁻¹ s⁻¹. This compound also yielded a Concentration in the experiment with Mus musculus [4] of 1.6 nM/g. Besides, in the experiment filed under Rattus norvegicus [2] (Rattus norvegicus, Brain), inhibition was half-maximal at 0.3 µM (IC50).
Take `Cc1c(C)c2c(c(C)c1O)C(C(=O)N1CCN(CCO)CC1)C(C)(C)O2` (stereo not drawn): in [1], the Rate constant is 43000 M⁻¹ s⁻¹. Moreover, the IC50 in the experiment filed under Rattus norvegicus [2] (Rattus norvegicus, Brain) worked out at 19 µM.
Taken in the same sequence, the figures for `Cc1c(C)c2c(c(C)c1O)C(CO)C(C)(C)O2` (stereo not drawn) were 140000 M⁻¹ s⁻¹ and 2.6 µM.
With `Cc1c(C)c2c(c(C)c1O)C(CN1CCN(c3ncccn3)CC1)C(C)(C)O2` (stereo not drawn), the inhibition in vivo at 20 µmol/kg in the experiment on Mus musculus [3] came out at 29%. In the experiment on Mus musculus [4], this compound displayed a Concentration of 0.8 nM/g. The compound also came in with an IC50 in the experiment filed under Rattus norvegicus [2] (Rattus norvegicus, Brain) of 0.4 µM.
As for `Cc1c(C)c2c(c(C)c1O)C(C(=O)O)C(C)(C)O2` (stereo not drawn), the Rate constant in experiment [1] was 67000 M⁻¹ s⁻¹. The compound also displayed a 50% inhibitory concentration (IC50) in the experiment filed under Rattus norvegicus [2] (Rattus norvegicus, Brain) of 27 µM.
As to `Cc1c(C)c2c(c(C)c1O)C(CN1CCCCC1)C(C)(C)O2` (stereo not drawn), the inhibition in vivo at 1 µmol/kg in the experiment with Mus musculus [5] was 50%. For the same compound, in experiment [1], the Rate constant amounted to 90000 M⁻¹ s⁻¹. This compound showed an IC50 in the experiment filed under Rattus norvegicus [2] (Rattus norvegicus, Brain) of 0.4 µM.
The compound `CC(=O)Oc1c(C)c(C)c2c(c1C)C(CN1CCN(C)CC1)C(C)(C)O2` (stereo not drawn) registered an inhibition in vivo at 20 µmol/kg in the experiment on Mus musculus [3] of 57%. For the same compound, in the experiment filed under Rattus norvegicus [6], the IC50 result is listed as “Not Active”. In the experiment on Mus musculus [7], this compound displayed a Concentration of 7.2 nM/g.
`Cc1c(C)c2c(c(C)c1O)CC[C@@](C)(CCC[C@H](C)CCC[C@H](C)CCCC(C)C)O2` [ALPHA-TOCOPHEROL]: in the experiment listed under Rattus norvegicus [2] (Rattus norvegicus, Brain), the IC50 came out at 14 µM.
In the case of `Cc1c(C)c2c(c(C)c1O)CCC(C)(CC[N+](C)(C)C)O2.Cc1ccc(S(=O)(=O)[O-])cc1` (stereo not drawn), the Paraparetic mice in the experiment listed under Mus musculus [8] came out at 40%. The Rate constant in [1] worked out at 24000 M⁻¹ s⁻¹. This compound came in with an IC50 in the experiment listed under Rattus norvegicus [2] (Rattus norvegicus, Brain) of 2 µM.
In the experiment with Mus musculus [3], `CC(=O)OCCN1CCN(CC2c3c(C)c(OC(C)=O)c(C)c(C)c3OC2(C)C)CC1` (stereo not drawn) registered an inhibition in vivo at 20 µmol/kg of 35%. Besides, the IC50 entry in the experiment listed under Rattus norvegicus [6] is “Not Active”. Moreover, the Concentration in the experiment with Mus musculus [7] was 5.7 nM/g. In addition, the Rate constant entry in [9] is “inactive”.
Take `Cc1c(C)c2c(c(C)c1O)C(C[N+](C)(C)C)C(C)(C)O2` (stereo not drawn): in experiment [1], the Rate constant was found to be 49000 M⁻¹ s⁻¹. Moreover, half-maximal inhibition in the experiment listed under Rattus norvegicus [2] (Rattus norvegicus, Brain) (IC50) required 3.6 µM.
For `Cc1c(C)c2c(c(C)c1O)C(CN1CCN(C)CC1)C(C)(C)O2` (stereo not drawn), in the experiment with Mus musculus [3], the inhibition in vivo at 20 µmol/kg turned out to be 63%. In the experiment listed under Mus musculus [8], this compound had a Paraparetic mice of 30%. For the same compound, in the experiment on Mus musculus [4], the Concentration turned out to be 7.5 nM/g. Moreover, the IC50 in the experiment filed under Rattus norvegicus [2] came to 0.4 µM; in the experiment listed under Rattus norvegicus [2] (Rattus norvegicus, Brain), 0.45 µM.
For `Cc1c(C)c2c(c(C)c1O)C(CNC(C)C)C(C)(C)O2` (stereo not drawn), in the experiment with Mus musculus [5], the inhibition in vivo at 1 µmol/kg was determined as 37%. Also, the Rate constant in [1] is 330000 M⁻¹ s⁻¹. Moreover, the IC50 in the experiment filed under Rattus norvegicus [2] (Rattus norvegicus, Brain) is 1.4 µM.
In the experiment filed under Rattus norvegicus [2] (Rattus norvegicus, Brain), `COC(=O)C1c2c(C)c(O)c(C)c(C)c2OC1(C)C` (stereo not drawn) yielded an IC50 of 3.2 µM.
With `Cc1c(C)c2c(c(C)c1O)C(CN1CCN(CCOCCO)CC1)C(C)(C)O2` (stereo not drawn), in the experiment filed under Mus musculus [8], the Paraparetic mice is recorded as 60%. In addition, the inhibition entry in the experiment with Mus musculus [10] was “inactive”. Moreover, the Rate constant in experiment [1] was found to be 85000 M⁻¹ s⁻¹. For the same compound, the Concentration with Mus musculus [4] is 1.2 nM/g. Moreover, the IC50 in the experiment filed under Rattus norvegicus [2] (Rattus norvegicus, Brain) is 1.2 µM.
Compound `Cc1c(C)c2c(c(C)c1O)C(CN1CCN(CCO)CC1)C(C)(C)O2` (stereo not drawn) gave an inhibition in vivo at 20 µmol/kg with Mus musculus [3] of 57%. The same compound yielded a Paraparetic mice in the experiment filed under Mus musculus [8] of 40%. Moreover, in experiment [1], the Rate constant is 90000 M⁻¹ s⁻¹. The same compound came in with a Concentration in the experiment with Mus musculus [4] of 6.5 nM/g. Moreover, half-maximal inhibition in the experiment listed under Rattus norvegicus [2] (Rattus norvegicus, Brain) (IC50) was put at 0.5 µM.
Consider `Cc1c(C)c2c(c(C)c1O)C(C(=O)OCCN1CCN(C)CC1)C(C)(C)O2` (stereo not drawn), for which the inhibition in vivo at 20 µmol/kg in the experiment on Mus musculus [3] is 10%. In the experiment listed under Rattus norvegicus [2] (Rattus norvegicus, Brain), this compound had an IC50 of 3.9 µM.
Take `Cc1c(C)c2c(c(C)c1O)C(CN(C)C)C(C)(C)O2` (stereo not drawn): in the experiment on Mus musculus [10], the inhibition result was “inactive”. Besides, the Rate constant in experiment [1] stood at 150000 M⁻¹ s⁻¹. Also, the IC50 in the experiment listed under Rattus norvegicus [2] (Rattus norvegicus, Brain) was 0.7 µM.
